Assay results pooled from the literature.
Each line is one published result; the experiments were not run side by side.
Target: Serine/threonine-protein kinase pim-1 (PIM1, Homo sapiens, UniProt P11309)

SMILES	effect on	mode	technique	tested at	measurement	result
Cn1cc(-c2cccc(N3CCc4c(sc5c4CC(C)(C)C5)C3=O)c2CO)cc(Nc2ccncn2)c1=O	enzyme activity	inhibitor		1 µM	inhibition	2%
Cn1cncc1[C@@](O)(COc1ccc(C#N)cc1-c1ccc(OC(F)(F)F)cc1)c1ccc(C#N)cc1	cell-free assay		competition with immobilised ligand	1 µM	remaining binding	100%
Cn1cc(-c2cc(F)cc(N3CCn4c(cc5c4CCCC5)C3=O)c2CO)cc(Nc2ccc(N3CCN(C4COC4)CC3)cn2)c1=O	enzyme activity	inhibitor		0.1 µM	inhibition	11%
CC(C)(C)c1cc(C=C(C#N)C#N)cc(Br)c1O	enzyme activity	inhibitor		0.5 µM	remaining activity	94.7%
COc1ncccc1-c1cnn2ccc(N3CCN(C(=O)OC(C)C)CC3)nc12	binding		competition with immobilised ligand	1 µM	remaining binding	100%
O=c1[nH]c2ccccc2n1C1CCN(Cc2ccc(-c3[nH]c4cc5ncnc5cc4nc3-c3ccccc3)cc2)CC1	cell-free assay			0.5 µM	remaining signal	106%
N#CC1(c2ccccn2)CCN(Cc2cc(C(=O)O)c(=O)n3ccccc23)CC1	cell-free assay		competition with immobilised ligand	1 µM	remaining binding	99%
Cc1nn(C)cc1-c1nc2c(N3CCN(Cc4ccc(Cl)cc4)CC3)c(Cl)cnc2[nH]1	binding		competition with immobilised ligand	1 µM	remaining binding	100%
